Screening data from PubChem BioAssay.
An excerpt weighted towards active compounds, which were near 2.8% of everything screened.
NPY-Y2 antag – blocks the human neuropeptide Y Y2 receptor. NPY-Y2 expressing cells, antagonist mode. AID 793. P49146. inhibition, % at 2.7 µM. actives 0.99% (n = 140,000); in the data active = inhibition above about 17%
NPY1 pot ag – potentiates or activates human NPY-Y1 receptor; P25929; NPY-Y1 expressing cells, potentiator/agonist activation; activation, % at 3.6 µM; actives 0.37% (n = 220,000); AID 1304; in the data active = activation above about 33%, passing the limit was not always enough;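 note: cells stimulated with NPY at EC10 then isoproterenol at EC100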
NPY-Y2 PAM-ag – potentiators or agonists of human neuropeptide Y receptor Y2 | actives 0.45% (n = 220,000) | cells expressing NPY-Y2, potentiator/agonist read-out | activation, % at 3.6 µM; in the data active = activation above about 27%;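 note: cells stimulated with NPY near EC25 plus isoproterenol at EC100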
Measles CPE – protection of cells from measles virus; AID 841; actives 1.5% (n = 140,000); Measles virus-infected cells, CPE protection, absorbance; protection (pct of control), % at 4 µM; in the data active = protection mostly above about 24%, no sharp cut-off; inactive = mostly below about 26%
NPY Y1 blocker – NPY-Y1 (human) receptor antagonism. inhibition, % at 3.6 µM. actives 1% (n = 200,000). P25929. HEK293-CNG Y1 cells, membrane potential fluorescence; NPY at EC95, then isoproterenol. AID 1040;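 active = inhibition above the campaign mean inhibition of all tested compounds plus 3 SD, cut at about 20% in these data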
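material = HEK293 cells with Y1 receptor plus CNG channel | also added = NPY 25 nM then isoproterenol 1 µM plus Ro 20-1724 25 µM | schedule = dye 3 h, compound 60 min room temperature, stimulation 45 min | measured by = membrane potential fluorescence | benchmarks = high control isoproterenol alone, low control NPY with isoproterenol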
Mdm2 ligase inh – blocks human Mdm2 ubiquitin ligase activity | Q00987 | signal enhancement, % at 5 µM | cell-based MDM2 ubiquitination luciferase reporter, 2 h; 0 = plate control, 100 = twice control, blank-subtracted | actives 0.11% (n = 210,000);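 active = signal enhancement of 30% or more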;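 note: luminescence tracks abundance of the self-degrading MDM2-luciferase fusion protein; higher signal means inhibition of MDM2 E3 ligase activity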
Target sequence (Q00987 whole entry, looked up, the tested form may be a part): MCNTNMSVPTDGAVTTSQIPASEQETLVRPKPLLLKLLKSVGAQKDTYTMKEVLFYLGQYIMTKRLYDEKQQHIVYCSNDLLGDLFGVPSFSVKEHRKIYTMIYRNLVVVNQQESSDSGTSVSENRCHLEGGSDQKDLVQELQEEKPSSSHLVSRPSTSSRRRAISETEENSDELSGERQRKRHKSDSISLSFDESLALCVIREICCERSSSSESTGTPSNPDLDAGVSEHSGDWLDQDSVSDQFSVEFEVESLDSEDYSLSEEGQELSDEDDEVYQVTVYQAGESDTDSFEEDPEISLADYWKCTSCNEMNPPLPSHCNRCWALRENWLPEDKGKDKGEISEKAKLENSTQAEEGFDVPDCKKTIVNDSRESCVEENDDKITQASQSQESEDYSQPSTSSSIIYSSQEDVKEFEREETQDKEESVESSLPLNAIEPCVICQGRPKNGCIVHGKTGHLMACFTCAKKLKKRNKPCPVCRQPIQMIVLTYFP
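Timing – 2 h compound exposure at 37 °C · Assay system – mammalian cells stably expressing self-ubiquitinating, self-degrading MDM2 E3–luciferase fusion · Amount – 2000 cells seeded into each well · Measure – % luminescence enhancement versus blank-corrected plate control mean · Measured by – SteadyLite luminescence, 15 min reagent step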
A number is an active result; - = inactive; . = no result shown; + = active, no number.

SMILES	NPY-Y2 antag	NPY1 pot ag	NPY-Y2 PAM-ag	Measles CPE	NPY Y1 blocker	Mdm2 ligase inh
CC(C)OP(=O)(OC(C)C)/C(C=O)=N\Nc1ccc([N+](=O)[O-])cc1	.	51	53	.	.	-
O=C1COc2ccc(C(=O)c3ccccc3C(=O)NCc3ccccc3)cc2N1	-	-	-	22	-	-
O=C(Nc1ccccc1C(=O)O)/C(=C/c1ccc([N+](=O)[O-])cc1)NC(=O)c1ccc(Br)o1	.	-	-	.	-	-
CC1=CC(C)(C)N(C(=O)C(C)N2C(=O)c3ccccc3C2=O)c2c(C)cc(C)cc21 (stereo unspecified)	18	-	-	-	28	-
CCc1nc(Nc2ccncc2)c2oc3ccccc3c2n1	-	-	-	-	-	-
CC(=O)NCCn1c(SCc2ccc(C)cc2)nc2ccccc2c1=O	-	-	-	-	-	-
COc1ccc(NC(=S)NNC(=S)Nc2cccc(C(F)(F)F)c2)cc1	.	43	-	.	.	-
CC1=CC2=NC(=O)/C(=C\c3ccc(OC(=O)c4ccco4)cc3)C(=N)N2O1	.	-	-	.	-	-
Cc1cc(C)cc(OCc2nc3ncc(Br)cc3[nH]2)c1	-	-	-	.	-	.
COc1ccc(-c2[nH]nc3c2C(c2ccsc2)C(C#N)=C(N)O3)cc1 (stereo unspecified)	-	-	-	-	-	-
Cn1c(=O)[nH]c(=O)c2c1nc(N1CCCCCC1)n2CCN1CCCCCC1	-	-	-	38.6	-	-
CCCn1c(-c2cccs2)nc2ccccc21	-	-	-	-	-	-
O=C(NCc1ccccc1)C1(c2cccc(F)c2)CCCC1	.	-	-	.	-	-
CC1=NN(c2ccc(Cl)cc2)C(=O)/C1=C\c1cccn1-c1ccc(S(N)(=O)=O)cc1	-	60	49	-	-	-
O=Cc1cc([N+](=O)[O-])ccc1N1CCOCC1	-	-	-	33.1	-	-
C/C(=N\NC(=O)c1ccccc1[N+](=O)[O-])c1ccc(Br)s1	.	-	-	.	-	.
Cc1ccc(C)c2c3c([nH]c12)-c1nonc1CC3	-	-	-	74	-	-
O=C(Nc1ccc(Br)cc1)c1ccc(Br)c(S(=O)(=O)Nc2cccnc2)c1	-	-	-	45.5	-	-
Cc1nc(CCNC(=O)c2cccs2)cs1	-	-	-	-	-	-
Cc1[nH]c2c(C)cccc2c1CCNC(=O)c1ccc2c(c1[N+](=O)[O-])C(=O)c1ccccc1C2=O	-	68	59	-	-	-
CN(C)c1cc[n+](CC(=O)Nc2ccc(OC(F)F)cc2)cc1	.	-	-	.	.	-
CCc1nc(N2CCN(Cc3ccc4c(c3)OCO4)CC2)c2oc3ccccc3c2n1	20.8	-	-	-	26.3	-
O=C(O)CCCC(=O)Nc1nc(-c2ccc(F)cc2)cs1	-	-	-	-	-	-
COC(=O)C1=C(C)N(C2CCCCC2)C(=O)/C1=C\c1cccs1	.	-	-	.	-	-
O=C1CC(=O)C(n2cncn2)C(c2ccc(Cl)cc2Cl)C1 (stereo unspecified)	-	-	-	22.1	-	-
SMILES	NPY-Y2 antag	NPY1 pot ag	NPY-Y2 PAM-ag	Measles CPE	NPY Y1 blocker	Mdm2 ligase inh
O=C(COc1ccccc1)Nc1ccc(OC(F)(F)C(F)F)c(NC(=O)COc2ccccc2)c1	34.2	-	-	-	24.7	-
O=C(COC(=O)c1n[nH]c2ccccc12)Nc1ccc(S(=O)(=O)N2CCCC2)cc1	-	-	-	71	-	-
CCCCOCCCNC1=NCCCCC1	-	-	-	-	-	-
CC[n+]1c(/C=C2\C=C(C)CC(C)(C)C2)sc2ccccc21	19.9	-	-	-	21.8	-
CCCN(CCC)C1=CC(=[N+]2CCCC2)CC(C)(C)C1	24	-	-	-	34	-
Cn1c(Oc2ccccc2NCc2cc(Br)ccc2O)cc(=O)n(C)c1=O	-	-	-	-	-	-
CC(C)(C)NC(=O)C(c1cccnc1)N(C(=O)c1ccc(Cl)nc1)C1CCCC1 (stereo unspecified)	.	-	-	.	-	-
COc1cc(/C=C2/C(=N)N3OC(C)=CC3=NC2=O)ccc1OC(=O)c1ccco1	.	-	-	.	-	32
CN(/N=C/c1cccnc1)c1cnc2ccccc2n1	.	-	-	.	-	-
Cc1cc(C)n(C(=O)C(C)N2C(=O)c3ccccc3C2=O)n1 (stereo unspecified)	-	-	-	39	-	-
O=C(O)[C@H]1CCCC[C@H]1C(=O)Nc1ccc(Nc2ccccc2)cc1	-	49	34	-	-	-
O=C(NCCOc1ccccc1F)c1cc(F)c(F)cc1Cl	-	-	-	33.2	-	-
COc1cccc(CN2CCN(c3nc4nonc4nc3N3CCCCC3)CC2=O)c1	.	-	-	.	-	-
O=[N+]([O-])c1ccc(S(=O)(=O)Nc2nc3ccccc3nc2Nc2ccccc2)cc1	.	-	-	.	-	-
O=C(OCN1C(=O)c2ccccc2C1=O)c1ccc2c(=O)n3c(nc2c1)CCC3	-	-	-	.	-	.
CCCS(=O)(=O)c1c(S(=O)(=O)CCC)c2ccc(C(N)=O)cn2c1C(=O)c1ccc(OC)cc1	.	-	-	.	-	-
O=C(NC(NC(=O)c1ccccc1)c1ccccc1)c1ccccc1	-	-	-	-	-	-
Cc1ccc(NC(=S)N(Cc2ccco2)C2CCN(C(C)C)CC2)cc1	-	-	-	39	-	.
O=C(COC(=O)C1c2ccccc2Oc2ccccc21)NC1CCS(=O)(=O)C1 (stereo unspecified)	-	-	-	+	-	-
O=c1c2ccccc2nnn1CSc1nnc2sc3ccccc3n12	-	-	-	41	-	-
O=C1NC(=S)N/C1=C/c1cc([N+](=O)[O-])ccc1N1CCOCC1	.	-	-	.	-	-
COc1ccccc1Nc1nc2nonc2nc1N1CCC(C)CC1	-	-	-	78	-	-
Cn1nc(C(C)(C)C)c([N+](=O)[O-])c1C(=O)Nc1ccc(Br)cc1	.	-	-	.	.	-
Cc1ccc(S(=O)(=O)Cn2nnnc2C(C(C)C)N2CCc3ccccc3C2)cc1 (stereo unspecified)	-	-	-	-	-	-
N#Cc1nc(Cc2ccccc2)oc1N1CCN(c2cccc(Cl)c2)CC1	-	-	-	-	-	-
SMILES	NPY-Y2 antag	NPY1 pot ag	NPY-Y2 PAM-ag	Measles CPE	NPY Y1 blocker	Mdm2 ligase inh
CCn1c(SCC(=O)N/N=C(\C)c2ccncc2)nnc1-c1ccc(C)cc1	.	-	-	.	.	-
CCc1nc(N2CCCC(C)C2)c2oc3ccccc3c2n1 (stereo unspecified)	29.2	-	-	-	37.5	-
Cc1ccccc1NC(=O)CSc1nc(N)c2c3c(sc2n1)CSC(C)(C)C3	47	-	-	-	32	-
Cc1nn(-c2cc(N3CCCCCC3)ccc2[N+](=O)[O-])c(=O)c2ccccc12	-	85	41	-	-	-
Cc1cc(C(=O)Cn2cncn2)c(C)n1CCc1ccc(F)cc1	-	-	-	68	-	-
CC(C)[C@@H](C(=O)N1CCNCC1)n1cc(CCO)nn1	.	-	-	.	-	.
CNC(=O)Nc1cc(NC(=O)NC)cc(C(F)(F)F)c1	.	-	-	.	.	-
C=CCN1C(=Nc2cccnc2)SCC1(O)c1ccc(C)cc1 (stereo unspecified)	21.4	-	-	-	-	-
